Common to all, as to type: functional, cell-based
The test system of one assay is HCT-116. Briefly: Cytotoxicity against human HCT116 cells after 48 hrs by SRB assay. Particulars: HCT-116, 48 h. In short, it runs like this: (§1)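 Cells grown in RPMI-1640 with 10% FBS and antibiotics at 37 °C, 5% CO2. Agents from fresh 1 mg/ml DMSO stocks were diluted in medium and applied for 48 h at 37 °C in triplicate wells. Cells were fixed with cold 50% TCA, stained with 0.4% SRB, and the dye solubilized in 10 mM Tris pH 10.5 before reading A570. IC50 is the concentration giving 50% reduction in net protein increase versus untreated cells, after blank correction. Values are the mean ± SEM of at least two independent runs.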
For orientation: The SRB assay estimates cell density from bound dye.

The next assay deals with SK-N-SH. Briefly: Cytotoxicity against human SK-N-SH cells after 48 hrs by SRB assay. In short, it runs like this: as §1
For a further assay, the system named is SK-BR-3. Description: Cytotoxicity against human SK-BR-3 cells after 48 hrs by SRB assay. Particulars: SK-BR-3, 48 h. The essentials: as §1
The test system of a further assay is DU-145. Description: Cytotoxicity against human DU145 cells after 48 hrs by SRB assay. Particulars: DU-145, 48 h. The essentials:
as §1

In the next assay the test system is A549. Description: Cytotoxicity against human A549 cells after 48 hrs by SRB assay. Particulars: A549, 48 h. The essentials: as §1

In the case of `CO[C@@H]1CC=C2N(c3cc(Cl)cc(Cl)c3)C(=O)C[C@]2(c2ccccc2)O1`, the IC50 (commonly the concentration that inhibits the measured activity by half) was 11.2 µM in the assay with HCT-116; 9.67 µM with SK-N-SH; 6.54 µM in the assay on SK-BR-3; 8.17 µM in the assay with DU-145; 7.53 µM with A549.

Consider `CO[C@@H]1CC=C2NN(c3c[nH]c4ccccc34)C(=O)CC[C@]2(c2ccccc2)O1`, for which the IC50 worked out at 1.1 µM in the assay with HCT-116; 1 µM with SK-N-SH; 1.2 µM in the assay on SK-BR-3; 1.13 µM in the assay with DU-145; 1.11 µM with A549.

For `CO[C@@H]1CC=C2N(c3ccc([N+](=O)[O-])cc3)C(=O)C[C@]2(c2ccccc2)O1`, the IC50 with HCT-116 is 8 µM; with SK-N-SH, 9.4 µM; in the assay on SK-BR-3, 6.3 µM; with DU-145, 8.1 µM; with A549, 7.15 µM.

On to `COc1cc(OC)cc(N2NC3=CC[C@@H](OC)O[C@@]3(c3ccccc3)CCC2=O)c1`, for which the IC50 in the assay with HCT-116 was 2.1 µM; in the assay on SK-N-SH, 3.2 µM; in the assay with SK-BR-3 it was 1.2 µM; in the assay on DU-145, 2.4 µM; with A549 it was 2.9 µM.

`CO[C@@H]1CC=C2N(c3c[nH]c4ccccc34)C(=O)C[C@]2(c2ccccc2)O1`: the IC50 with HCT-116 is 7.13 µM; in the assay on SK-N-SH, 8.2 µM; in the assay on SK-BR-3, 2.3 µM; in the assay with DU-145 it was 7.33 µM; in the assay with A549 it was 5.2 µM.

`CO[C@@H]1CC=C2NN(c3ccccn3)C(=O)CC[C@]2(c2ccccc2)O1`: the half-inhibitory concentration (IC50) was found to be 1.4 µM in the assay with HCT-116; 2.1 µM in the assay with SK-N-SH; 1.12 µM in the assay on SK-BR-3; 1.29 µM in the assay with DU-145; 1.48 µM in the assay with A549.

Regarding `CO[C@@H]1CC=C2NN(c3ccc([N+](=O)[O-])cc3)C(=O)CC[C@]2(c2ccccc2)O1`, the IC50 came out at 8.7 µM in the assay with HCT-116; 7.3 µM in the assay with SK-N-SH; 7.7 µM in the assay with SK-BR-3; 9.2 µM in the assay with DU-145; 9.49 µM with A549.

Regarding `CO[C@@H]1CC=C2N(c3ccccn3)C(=O)C[C@]2(c2ccccc2)O1`, the IC50 in the assay on HCT-116 is 7.3 µM; in the assay on SK-N-SH, 5.1 µM; in the assay on SK-BR-3, 1.1 µM; in the assay on DU-145, 8.3 µM; in the assay with A549, 6.11 µM.

With `COc1cc(OC)cc(N2C(=O)C[C@]3(c4ccccc4)O[C@H](OC)CC=C23)c1`, the IC50 in the assay on HCT-116 amounted to 6.1 µM; in the assay with SK-N-SH, 7.2 µM; with SK-BR-3, 1.1 µM; in the assay on DU-145 it was 6.1 µM; in the assay on A549, 4.11 µM.

With `CO[C@@H]1CC=C2N(c3ccc(C)cc3)C(=O)C[C@]2(c2ccccc2)O1`, the IC50 in the assay on HCT-116 worked out at 4.3 µM; with SK-N-SH it was 3.5 µM; in the assay with SK-BR-3, 1.1 µM; in the assay with DU-145 it was 4.4 µM; with A549, 3.92 µM.

Consider `CO[C@@H]1CC=C2N(c3ccc4[nH]ccc4c3)C(=O)C[C@]2(c2ccccc2)O1`, for which the concentration for half-maximal inhibition (IC50) was 5.3 µM in the assay with HCT-116; 4.4 µM in the assay with SK-N-SH; 1.3 µM in the assay with SK-BR-3; 4.1 µM in the assay with DU-145; 5.1 µM in the assay on A549.

Turning to `CO[C@@H]1CC=C2NN(c3cc(Cl)cc(Cl)c3)C(=O)CC[C@]2(c2ccccc2)O1`, the IC50 with HCT-116 worked out at 6.52 µM; with SK-N-SH, 7.11 µM; in the assay on SK-BR-3, 6.35 µM; in the assay on DU-145, 8.46 µM; with A549, 6.13 µM.

Take `COc1ccc(N2NC3=CC[C@@H](OC)O[C@@]3(c3ccccc3)CCC2=O)cc1`: the IC50 in the assay with HCT-116 came out at 3.1 µM; with SK-N-SH, 4.6 µM; with SK-BR-3, 2.4 µM; in the assay on DU-145, 4.1 µM; in the assay on A549, 5.1 µM.

As for `CO[C@@H]1CC=C2NN(c3ccc(C)cc3)C(=O)CC[C@]2(c2ccccc2)O1`, the IC50 came to 2.5 µM with HCT-116; 1.7 µM in the assay with SK-N-SH; 2.7 µM in the assay on SK-BR-3; 2.2 µM in the assay on DU-145; 3.17 µM in the assay with A549.

The values are drawn from ChEMBL document CHEMBL1250480, “Design, synthesis and qualitative structure-activity evaluations of novel hexahydropyrano[3,2-c][1,2]diazepin-3(4H)-one and tetrahydropyrano[3,2-b]pyrrol-2(1H)-one derivatives as anticancer agents” (Eur J Med Chem, 2010).
